# KCNK9 block: inhibitors of human KCNK9 two-pore domain potassium channel; Q9NPC2; HEK293 KCNK9, FluxOR thallium flux fluorescence; stronger effect = lower value; B-score at 10 µM; 1.2% of 310,000 active; AID 488922;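 active = ratio B-score over 3 SD below the library mean, with starting fluorescence within 5 SD of its mean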;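 note: negative B-score means less thallium flux so channel inhibition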
# KCNQ1 act: human KCNQ1 channel potentiation or activation. 0.35% of 310,000 active. B-score at 10 µM. CHO-K1 KCNQ1, thallium flux FluxOR fluorescence; stronger effect = higher value. AID 2648. P51787;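 active = fluorescence ratio B-score, a plate-corrected score, at least three library SD, with initial intensity B-score within 5 SD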
# Target sequence (P51787 whole entry, looked up): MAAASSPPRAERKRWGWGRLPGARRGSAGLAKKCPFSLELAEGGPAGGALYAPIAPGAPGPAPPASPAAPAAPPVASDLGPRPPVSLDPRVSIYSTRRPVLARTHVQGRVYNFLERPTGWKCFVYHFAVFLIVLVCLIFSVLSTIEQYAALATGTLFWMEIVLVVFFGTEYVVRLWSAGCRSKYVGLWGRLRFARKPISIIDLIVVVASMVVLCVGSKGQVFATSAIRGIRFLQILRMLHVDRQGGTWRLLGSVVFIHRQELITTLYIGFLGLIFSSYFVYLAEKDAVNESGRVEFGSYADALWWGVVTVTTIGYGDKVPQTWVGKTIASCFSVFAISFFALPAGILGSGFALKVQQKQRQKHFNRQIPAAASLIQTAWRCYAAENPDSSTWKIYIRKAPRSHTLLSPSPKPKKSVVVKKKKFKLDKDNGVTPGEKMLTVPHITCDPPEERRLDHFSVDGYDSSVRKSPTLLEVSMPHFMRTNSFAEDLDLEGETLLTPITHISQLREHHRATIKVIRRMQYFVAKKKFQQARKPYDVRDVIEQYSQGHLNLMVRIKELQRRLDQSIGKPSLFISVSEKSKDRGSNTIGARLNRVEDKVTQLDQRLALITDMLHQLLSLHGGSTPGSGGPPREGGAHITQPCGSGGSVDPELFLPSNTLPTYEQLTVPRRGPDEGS
#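 Doses: Single concentration per compound, DMSO matched to controls | Test system: KCNQ1-transfected CHO-K1 cells | Timing: 90 min dye loading and 20 min compound exposure, both at room temperature | Measured by: Kinetic FluxOR thallium fluorescence, 10-s 1-Hz baseline, 110-s post-stimulus read | Medium: Assay buffer with matched DMSO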
# KCNQ1 block: human KCNQ1 channel inhibition | P51787 | CHO-K1 KCNQ1, FluxOR thallium flux fluorescence; stronger effect = higher value | B-score at 10 µM | 1.3% of 310,000 active;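 active = compounds whose thallium flux B-score, printed positive for inhibition, exceeds three library SD while starting fluorescence stays within three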;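 note: channel opened by potassium depolarization with thallium stimulus after 20 min compound exposure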
# KCNK3 block: human KCNK3 channel inhibition, primary screen. O14649. 0.84% of 340,000 active. CHO-KCNK3 thallium flux, FluxOR fluorescence; stronger effect = lower value. B-score at 10 µM;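 active = B-score under library mean minus 4 SD, starting fluorescence ratio at most library mean plus 5 SD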;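 note: more negative B-score means stronger inhibition of thallium flux through KCNK3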
# PHOSPHO1 block: inhibitors of human PHOSPHO1 phosphatase; Q8TCT1; recombinant PHOSPHO1, absorbance phosphatase assay; inhibition, % at 13.3 µM; 1.1% of 290,000 active; AID 1565; in the data active = inhibition above about 60%
# hERG rescue: compounds protecting human hERG from proarrhythmic drug block; 0.51% of 310,000 active; activation (rescue from dofetilide block), less the hit threshold, % at 10 µM; CHO-hERG, FluxOR thallium flux, dofetilide IC70 present;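 active = activation above the mean of controls blocked by dofetilide plus 5 SD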;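 note: thallium influx through hERG after potassium depolarization seen as dye fluorescence rise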
# * marks the source's active call; other numbers are inactive results; i = inactive; . = not tested or not shown. Most compounds without a hit are left out; they make up all but 4% or so of the library.
SMILES,KCNK9 block,KCNQ1 act,KCNQ1 block,KCNK3 block,PHOSPHO1 block,hERG rescue
COC(=O)c1c(NC(=O)C(C)(C)C)csc1C,i,i,i,i,16.6,8.2*
CC(=O)c1ccc(-c2nnc(CCC(=O)N(C)Cc3c(C)nc4ccccn34)o2)s1,i,i,i,i,19.5,8.1*
Cc1cc(C)nc(SCCn2c(N(C)Cc3ccccc3)nc3c2c(=O)n(C)c(=O)n3C)n1,i,i,i,i,44.7,-12.6
O=C(c1cn(-c2ccccc2)nc1-c1ccc(Cl)s1)N1CCOCC1,i,i,i,i,0.1,-14.0
O=C1c2ccccc2C(=O)N1CCCCN(C(=O)c1cc2ccccc2oc1=O)c1ccc(F)cc1F,i,i,i,i,-2.4,-8.1
Cc1cc(C)nc(NNS(=O)(=O)c2c(C)cc(C(C)(C)C)cc2C)n1,.,.,.,i,.,.
O=C(NC(=O)c1ccccc1)Nc1ccccn1,i,i,i,i,67.6*,-12.2
CC1CCCN(C(=O)CCS(=O)(=O)Cc2ccccc2)C1 (centres undefined),i,i,i,i,7.8,-8.9
COC(=O)[C@H]1[C@H]2C[C@H]3c4[nH]c5ccccc5c4CCN3C[C@H]2CC[C@@H]1O,i,i,i,i,-5.6,-5.4
Cc1cc(C)c(C2=CSC3=NS(=O)(=O)CCN23)c(C)c1,i,i,i,i,47.6,7.7*
COc1ccccc1N1C(=O)C2C(C(=O)c3ccccc3)=NN(c3ccc(Br)cc3)C2C1=O (centres undefined),-7.24*,i,i,i,12.9,-21.2
CC(=O)c1cc2c(cc1NC(=O)c1ccc(C)cc1)OCCO2,i,i,i,i,20.1,-5.5
CC(C)N1CC=C2C(C#N)=C(N)C(C#N)(C#N)[C@H](c3ccoc3)[C@H]2C1,i,i,7*,.,35.4,-12.5
COc1ccc(NC(=O)Nc2nnc(N3CCC(C)CC3)s2)cc1OC,i,i,i,i,35.8,-6.5
CC(=O)Nc1ccc(/C=N/N2C(=O)NC(C)(c3ccc(OC(F)F)cc3)C2=O)cc1 (centres undefined),i,34*,i,i,20.1,-10.1
O=C(CCc1nnc(-c2ccc3c(c2)OCO3)o1)N1CCC(c2ccc(F)cc2)C1 (centres undefined),i,i,i,i,47.7,-16.8
Cc1cccc(N2CCN(C(=O)c3ccncc3)CC2C)c1 (centres undefined),i,i,i,i,-16.3,6.1*
CC(=O)c1ccc(N2CCN(C(=O)CCCn3c(=S)[nH]c4cc5c(cc4c3=O)OCO5)CC2)cc1,.,.,.,i,63.2*,.
CCOC(=O)c1ccc2c(c1)nc(SCC(=O)N1CCCCC1)n2CC,i,i,i,i,49.2,-10.0
CCOC(=O)c1c(S(=O)(=O)NCC2CCN(Cc3cccc(F)c3)CC2)c(C)n(C)c1C,i,i,i,i,64.9*,-3.6
Cc1ccc(NC(=O)C(=O)NCc2ccncc2)cc1,i,i,i,i,37.9,-5.1
CCOc1ccccc1Nc1nc(-c2sc(NC(=O)c3cccc(Cl)c3)nc2C)cs1,i,i,i,i,53.4,-4.1
Cc1ccc(NC(=O)NCc2ccccn2)cc1,i,i,i,i,45.4,9.3*
CC1CCCCC1NC(=O)COn1nnc2ccc(Cl)cc21 (centres undefined),i,i,i,i,6.8,-5.6
CC1(c2nnc(-c3ccncc3)o2)CC(c2c(Cl)cccc2Cl)=NO1 (centres undefined),i,i,i,i,48.5,-6.7
SMILES,KCNK9 block,KCNQ1 act,KCNQ1 block,KCNK3 block,PHOSPHO1 block,hERG rescue
Cc1cc(C)cc(-c2nnc(SCC(=O)Nc3cc(C)on3)o2)c1,.,.,.,i,.,.
Cc1ccc(N2CCN(C(=S)c3ccc(N(C)C)cc3)CC2)cc1,i,i,i,i,65.8*,-5.8
CN1CCCc2cc3c(C(F)(F)F)cc(=O)oc3nc21,i,i,11*,i,22.6,-23.1
O=C(CC1C(=O)NCCN1Cc1ccc(F)cc1)NC1CCCCCCC1 (centres undefined),i,i,i,i,64.9*,-16.9
N/N=C1\CCCc2c1[nH]c1ccc([N+](=O)[O-])cc21,i,i,i,i,88.2*,-7.4
O=C(NCCc1ccccc1)c1ccc2nc(N3CCOCC3)sc2c1,i,i,i,i,-21.1,-7.6
CCOC(=O)N1CCN(C(=O)CCn2c(=S)[nH]c3cc(OCC)c(OCC)cc3c2=O)CC1,i,i,i,.,66.2*,-5.7
CCC(c1nnc(SCC(=O)NCCc2ccc(Cl)cc2Cl)o1)N(C)C (centres undefined),i,i,i,i,66.8*,0.0
